Measured values: article PMC9064382 (RSC Advances, 2019)
pIC50: −log10 of the molar value.

Columns and labels:
Type in all cases: in vitro ADME
hOATP1B1 = biological target: T1, hOATP1B1 (Homo sapiens, UniProt Q9Y6L6)
T1 sequence (Q9Y6L6 1-691): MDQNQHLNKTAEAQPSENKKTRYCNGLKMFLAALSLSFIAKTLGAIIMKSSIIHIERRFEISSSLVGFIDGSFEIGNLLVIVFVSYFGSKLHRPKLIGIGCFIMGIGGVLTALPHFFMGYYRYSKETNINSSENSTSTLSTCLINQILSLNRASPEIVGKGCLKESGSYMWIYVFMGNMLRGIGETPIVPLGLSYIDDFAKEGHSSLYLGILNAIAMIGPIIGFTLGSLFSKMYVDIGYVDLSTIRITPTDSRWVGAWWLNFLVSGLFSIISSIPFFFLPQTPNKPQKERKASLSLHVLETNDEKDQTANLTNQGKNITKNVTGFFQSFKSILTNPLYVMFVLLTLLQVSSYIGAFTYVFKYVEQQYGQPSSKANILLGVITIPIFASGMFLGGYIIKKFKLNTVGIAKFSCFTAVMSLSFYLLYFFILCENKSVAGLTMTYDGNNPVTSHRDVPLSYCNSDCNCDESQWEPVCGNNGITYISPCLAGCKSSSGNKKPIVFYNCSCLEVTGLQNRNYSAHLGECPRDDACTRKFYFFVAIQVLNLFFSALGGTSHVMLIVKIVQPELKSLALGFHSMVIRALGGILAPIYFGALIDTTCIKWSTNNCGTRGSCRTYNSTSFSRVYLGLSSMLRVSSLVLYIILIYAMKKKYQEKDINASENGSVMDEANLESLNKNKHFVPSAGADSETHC

hOCT1 = biological target: T2, hOCT1 (Homo sapiens, UniProt O15245); test: Inhibition of 14C-TEA uptake in hOCT1-transfected cells by liquorice ingredients; conditions: read-out: IC50 on hOCT1; 14C-TEA probe, 5 min
T2 sequence (O15245 1-554): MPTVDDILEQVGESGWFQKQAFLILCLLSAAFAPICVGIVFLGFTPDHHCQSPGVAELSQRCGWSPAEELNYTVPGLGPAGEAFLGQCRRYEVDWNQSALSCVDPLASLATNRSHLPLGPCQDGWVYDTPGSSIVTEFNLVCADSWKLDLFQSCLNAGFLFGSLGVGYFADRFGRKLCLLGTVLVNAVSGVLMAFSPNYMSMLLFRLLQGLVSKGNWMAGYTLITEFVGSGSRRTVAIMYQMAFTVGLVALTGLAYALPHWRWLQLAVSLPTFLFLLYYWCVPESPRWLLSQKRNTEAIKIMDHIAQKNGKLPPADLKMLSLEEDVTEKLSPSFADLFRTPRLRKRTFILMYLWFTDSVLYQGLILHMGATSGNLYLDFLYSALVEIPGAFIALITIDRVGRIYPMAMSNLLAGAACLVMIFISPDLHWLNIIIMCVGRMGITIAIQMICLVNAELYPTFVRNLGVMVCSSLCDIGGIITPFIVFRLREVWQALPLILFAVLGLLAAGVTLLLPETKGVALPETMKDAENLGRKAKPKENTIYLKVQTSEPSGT
Method in brief: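 Transfected and mock cells were seeded at 2 × 10^5/well and grown 48 h. They were then exposed at 37 °C to test compound at 1, 3, 10, 30 and 100 μmol L−1 (DMSO <0.2%) with either 5 μmol L−1 14C-PAH for 2 min (hOAT1) or 5 μmol L−1 14C-TEA for 5 min (hOCT1). Uptake was stopped with cold DPBS and three rinses, cells lysed in 0.1 mol L−1 NaOH, counted by liquid scintillation (dpm), and IC50 calculated.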

hOATP1B3 = biological target: T3, hOATP1B3 (Homo sapiens, UniProt Q9NPD5)
T3 sequence (Q9NPD5 1-702): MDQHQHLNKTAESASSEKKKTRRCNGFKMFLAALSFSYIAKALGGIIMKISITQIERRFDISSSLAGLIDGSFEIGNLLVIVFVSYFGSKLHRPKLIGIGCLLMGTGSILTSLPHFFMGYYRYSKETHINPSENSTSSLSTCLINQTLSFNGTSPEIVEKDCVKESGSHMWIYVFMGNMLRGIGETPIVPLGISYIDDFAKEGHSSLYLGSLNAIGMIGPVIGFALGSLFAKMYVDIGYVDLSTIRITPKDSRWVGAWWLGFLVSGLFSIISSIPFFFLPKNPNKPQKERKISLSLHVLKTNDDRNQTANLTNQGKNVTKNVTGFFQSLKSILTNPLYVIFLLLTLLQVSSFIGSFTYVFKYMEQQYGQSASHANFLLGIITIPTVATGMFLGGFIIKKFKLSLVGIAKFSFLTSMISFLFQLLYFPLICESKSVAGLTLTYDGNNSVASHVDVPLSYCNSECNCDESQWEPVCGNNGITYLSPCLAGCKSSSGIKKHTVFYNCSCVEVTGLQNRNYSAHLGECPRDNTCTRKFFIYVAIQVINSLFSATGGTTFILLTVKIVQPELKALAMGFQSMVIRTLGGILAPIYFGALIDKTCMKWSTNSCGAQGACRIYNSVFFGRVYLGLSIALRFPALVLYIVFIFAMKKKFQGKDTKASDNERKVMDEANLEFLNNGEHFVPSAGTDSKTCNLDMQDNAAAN

C=CC(C)(C)c1cc(/C=C/C(=O)c2ccc(O)cc2)c(OC)cc1O [licochalcone A]
pIC50 (hOATP1B1; read-out: IC50 on hOATP1B1, 3H-ES probe, 2 min): 5.90
inhibition of hOATP1B1 (hOATP1B1; screening at 100 μm): strong inhibitors
pIC50 (hOCT1): 4.85
pIC50 (hOATP1B3; read-out: IC50 on hOATP1B3, 3H-ES probe, 2 min): 5.72
inhibition of hOATP1B3 (hOATP1B3; screening at 100 μm): strong inhibitors
